Source: ChEMBL document CHEMBL1165943, “Design and synthesis of new anticancer pyrimidines with multiple-kinase inhibitory effect” (Bioorg Med Chem, 2010)

Key:
NCI/ADR-RES = assay: Cytotoxicity against human NCI/ADR-RES cells assessed as cell growth at 0.01 uM after 48 hrs by sulforhodamine B assay; assay type: functional; settings: read-out: Activity
IGROV-1 = assay: Growth inhibition of human IGROV1 cells after 48 hrs by sulforhodamine B assay; assay type: functional, cell-based; settings: IGROV-1, 48 h; for CC50: read-out: LC50 (the source's name)
Outline: (§1)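 Cells grown in RPMI 1640 with 5% FBS and 2 mM L-glutamine, seeded at 5,000–40,000 cells/well according to doubling time. After 24 h, time-zero plates are TCA-fixed. Five concentrations (10-fold or ½log dilutions, DMSO stocks) are applied for 48 h at 37 °C, 5% CO₂. Cells are TCA-fixed, SRB-stained and read at 515 nm. IC₅₀ is taken from [(Ti−Tz)/(C−Tz)]×100 = 50.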

MDA-MB-468 [1] = assay: Cytotoxicity against human MDA-MB-468 cells assessed as cell growth at 10 uM after 48 hrs by sulforhodamine B assay; assay type: functional; settings: MDA-MB-468, 48 h, read-out: Activity
COLO 205 [2] = assay: Cytotoxicity against human COLO205 cells assessed as cell growth at 100 nM after 48 hrs by sulforhodamine B assay; assay type: functional; settings: COLO 205, 48 h, read-out: Activity
Outline: (§2)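 Cells grown in RPMI 1640 with 5% FBS and 2 mM L-glutamine, seeded at 5,000–40,000 cells/well by doubling time. Time-zero plates TCA-fixed after 24 h. Five concentrations (10-fold or half-log dilutions from DMSO stock) added; 48 h at 37 °C, 5% CO2. Cold TCA fixation (final 10%, 60 min, 4 °C), 0.4% SRB stain, dye solubilized in 10 mM trizma base, A515.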

LOX IMVI [3] = assay: Cytotoxicity against human LOXIMVI cells assessed as cell growth at 0.001 uM after 48 hrs by sulforhodamine B assay; assay type: functional; settings: read-out: Activity
MDA-MB-231 = assay: Cytotoxicity against human MDA-MB-231 cells assessed as cell growth at 100 nM after 48 hrs by sulforhodamine B assay; assay type: functional; settings: MDA-MB-231, 48 h, read-out: Activity
MDA-MB-468 [4] = assay: Cytotoxicity against human MDA-MB-468 cells assessed as cell growth at 0.001 uM after 48 hrs by sulforhodamine B assay; assay type: functional; settings: MDA-MB-468, 48 h, read-out: Activity
DU-145 = assay: Cytotoxicity against human DU145 cells assessed as cell growth at 0.001 uM after 48 hrs by sulforhodamine B assay; assay type: functional; settings: DU-145, 48 h, read-out: Activity
T47D = assay: Cytotoxicity against human T47D cells assessed as cell growth at 10 uM after 48 hrs by sulforhodamine B assay; assay type: functional; settings: read-out: Activity
A498 [5] = assay: Cytotoxicity against human A498 cells assessed as cell growth at 0.01 uM after 48 hrs by sulforhodamine B assay; assay type: functional; settings: A498, 48 h, read-out: Activity; outline: as §2
HL-60(TB) [6] = assay: Cytotoxicity against human HL-60(TB) cells assessed as cell growth at 1 uM after 48 hrs by sulforhodamine B assay; assay type: functional; settings: HL-60, 48 h, read-out: Activity
Outline: (§3)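 Five-concentration HL-60(TB) test in RPMI 1640 with 5% FBS and 2 mM L-glutamine. Cells are plated at 5,000–40,000/well and a TCA-fixed time-zero plate is read at drug addition after 24 h. Drug is dissolved in DMSO and given as five 10-fold or ½log dilutions for 48 h at 37 °C, 5% CO2. Settled cells are fixed with TCA, stained with SRB and read at 515 nm.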

SNB-19 = assay: Growth inhibition of human SNB19 cells after 48 hrs by sulforhodamine B assay; assay type: functional, cell-based; settings: SNB-19, 48 h; for CC50: read-out: LC50 (the source's name); outline: as §1
LOX IMVI [7] = assay: Cytotoxicity against human LOXIMVI cells assessed as cell growth at 10 uM after 48 hrs by sulforhodamine B assay; assay type: functional; settings: read-out: Activity
OVCAR-4 = assay: Cytotoxicity against human OVCAR4 cells assessed as cell growth at 0.001 uM after 48 hrs by sulforhodamine B assay; assay type: functional; settings: OVCAR-4, 48 h, read-out: Activity
CAKI-1 = assay: Cytotoxicity against human Caki1 cells assessed as cell growth at 0.001 uM after 48 hrs by sulforhodamine B assay; assay type: functional; settings: CAKI-1, 48 h, read-out: Activity; outline: as §2
HCT-15 [8] = assay: Growth inhibition of human HCT15 cells after 48 hrs by sulforhodamine B assay; assay type: functional, cell-based; settings: HCT-15, 48 h; for CC50: read-out: LC50 (the source's name); outline: as §1
HCT-15 [9] = assay: Cytotoxicity against human HCT15 cells assessed as cell growth at 1 uM after 48 hrs by sulforhodamine B assay; assay type: functional; settings: HCT-15, 48 h, read-out: Activity
A498 [10] = assay: Cytotoxicity against human A498 cells assessed as cell growth at 100 nM after 48 hrs by sulforhodamine B assay; assay type: functional; settings: A498, 48 h, read-out: Activity; outline: as §2
SF-268 = assay: Cytotoxicity against human SF268 cells assessed as cell growth at 10 uM after 48 hrs by sulforhodamine B assay; assay type: functional; settings: SF-268, 48 h, read-out: Activity
A498 [11] = assay: Growth inhibition of human A498 cells after 48 hrs by sulforhodamine B assay; assay type: functional, cell-based; settings: A498, 48 h; for CC50: read-out: LC50 (the source's name)
Outline: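 Five-dose SRB assay. Cells in RPMI 1640 with 5% FBS and 2 mM L-glutamine were seeded at 5,000–40,000 cells/well, with a TCA-fixed time-zero plate (Tz) taken at 24 h. Compound stocks were in DMSO, serially diluted 10-fold or ½-log to five concentrations, and incubated 48 h at 37 °C. Plates were stained with SRB and read at 515 nm. IC₅₀ was taken where [(Ti−Tz)/(C−Tz)]×100 = 50.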

HL-60(TB) [12] = assay: Cytotoxicity against human HL-60(TB) cells assessed as cell growth at 0.01 uM after 48 hrs by sulforhodamine B assay; assay type: functional; settings: HL-60, 48 h, read-out: Activity; outline: as §3
NCI-H322M = assay: Cytotoxicity against human NCI-H322M cells assessed as cell growth at 0.01 uM after 48 hrs by sulforhodamine B assay; assay type: functional; settings: read-out: Activity
BT-549 [13] = assay: Cytotoxicity against human BT549 cells assessed as cell growth at 0.001 uM after 48 hrs by sulforhodamine B assay; assay type: functional; settings: BT-549, 48 h, read-out: Activity; outline: as §2
BT-549 [14] = assay: Cytotoxicity against human BT549 cells assessed as cell growth at 100 nM after 48 hrs by sulforhodamine B assay; assay type: functional; settings: BT-549, 48 h, read-out: Activity; outline: as §2
HCT-116 = assay: Cytotoxicity against human HCT116 cells assessed as cell growth at 100 nM after 48 hrs by sulforhodamine B assay; assay type: functional; settings: HCT-116, 48 h, read-out: Activity
UACC-257 = assay: Cytotoxicity against human UACC257 cells assessed as cell growth at 0.001 uM after 48 hrs by sulforhodamine B assay; assay type: functional; settings: UACC-257, 48 h, read-out: Activity
EKVX = assay: Cytotoxicity against human EKVX cells assessed as cell growth at 10 uM after 48 hrs by sulforhodamine B assay; assay type: functional; settings: read-out: Activity
COLO 205 [15] = assay: Cytotoxicity against human COLO205 cells assessed as cell growth at 10 uM after 48 hrs by sulforhodamine B assay; assay type: functional; settings: COLO 205, 48 h, read-out: Activity; outline: as §2

Work on `CC(=O)Nc1cccc(-c2ccc(-c3ccnc(NC(=O)Nc4cc(C(F)(F)F)cc(C(F)(F)F)c4)n3)cn2)c1.Cl` yielded a growth at 0.01 µM (NCI/ADR-RES) of 94%, a GI50 (IGROV-1) of 2.68 µM and an IC50 (IGROV-1) of 2.68 µM. For the same compound, the TGI (IGROV-1) was 9.46 µM, the CC50 (IGROV-1) was greater than 100 µM and the growth at 10 µM (MDA-MB-468 [1]) was 100%. The growth at 0.1 µM (COLO 205 [2]) was 96%, the growth at 0.001 µM (LOX IMVI [3]) was 95% and the growth at 0.1 µM (MDA-MB-231) was 77%. It also gave a growth at 0.001 µM (MDA-MB-468 [4]) of 99%, a growth at 0.001 µM (DU-145) of 112% and a growth at 10 µM (T47D) of -14%. It also gave a growth at 0.01 µM (A498 [5]) of 92%, a growth at 1 µM (HL-60(TB) [6]) of 28% and a GI50 (SNB-19) of 4.57 µM. It also gave an IC50 (SNB-19) of 4.57 µM, a TGI (SNB-19) of 17.8 µM and a CC50 (SNB-19) of 47.4 µM. For the same compound, the growth at 10 µM (LOX IMVI [7]) was 4%, the growth at 0.001 µM (OVCAR-4) was 32% and the growth at 0.001 µM (CAKI-1) was 108%. For the same compound, the GI50 (HCT-15 [8]) was 3.62 µM, the IC50 (HCT-15 [8]) was 3.62 µM and the TGI (HCT-15 [8]) was 15 µM. It also gave a CC50 (HCT-15 [8]) of 45.1 µM, a growth at 1 µM (HCT-15 [9]) of 18% and a growth at 0.1 µM (A498 [10]) of 64%. The growth at 10 µM (SF-268) was -50%, the GI50 (A498 [11]) was 6.13 µM and the IC50 (A498 [11]) was 6.13 µM. The TGI (A498 [11]) was 22.2 µM, the CC50 (A498 [11]) was 59.2 µM and the growth at 0.01 µM (HL-60(TB) [12]) was 90%. For the same compound, the growth at 0.01 µM (NCI-H322M) was 88%, the growth at 0.001 µM (BT-549 [13]) was 100% and the growth at 0.1 µM (BT-549 [14]) was 87%. For the same compound, the growth at 0.1 µM (HCT-116) was 72%, the growth at 0.001 µM (UACC-257) was 94% and the growth at 10 µM (EKVX) was -7%. The growth at 10 µM (COLO 205 [15]) was 3%.

Work on `CC(=O)c1ccccc1-c1ccc(-c2ccnc(NC(=O)Nc3cc(N4CCOCC4)cc(C(F)(F)F)c3)n2)cn1` yielded a growth at 0.01 µM (NCI/ADR-RES) of 98%, a GI50 (IGROV-1) greater than 100 µM and an IC50 (IGROV-1) of 6.18 µM. It also gave a TGI (IGROV-1) greater than 100 µM, a CC50 (IGROV-1) greater than 100 µM and a growth at 10 µM (MDA-MB-468 [1]) of 65%. The growth at 0.1 µM (COLO 205 [2]) was 107%, the growth at 0.001 µM (LOX IMVI [3]) was 104% and the growth at 0.1 µM (MDA-MB-231) was 84%. It also gave a growth at 0.001 µM (MDA-MB-468 [4]) of 97%, a growth at 0.001 µM (DU-145) of 100% and a growth at 10 µM (T47D) of 66%. For the same compound, the growth at 0.01 µM (A498 [5]) was 83%, the growth at 1 µM (HL-60(TB) [6]) was 88% and the GI50 (SNB-19) was 9.04 µM. It also gave an IC50 (SNB-19) of 38.7 µM, a TGI (SNB-19) greater than 100 µM and a CC50 (SNB-19) greater than 100 µM. It also gave a growth at 10 µM (LOX IMVI [7]) of 93%, a growth at 0.001 µM (OVCAR-4) of 110% and a growth at 0.001 µM (CAKI-1) of 97%. It also gave a GI50 (HCT-15 [8]) greater than 100 µM, an IC50 (HCT-15 [8]) greater than 100 µM and a TGI (HCT-15 [8]) greater than 100 µM. It also gave a CC50 (HCT-15 [8]) greater than 100 µM, a growth at 1 µM (HCT-15 [9]) of 88% and a growth at 0.1 µM (A498 [10]) of 72%. For the same compound, the growth at 10 µM (SF-268) was 44%, the GI50 (A498 [11]) was 13 µM and the IC50 (A498 [11]) was greater than 100 µM. It also gave a TGI (A498 [11]) greater than 100 µM, a CC50 (A498 [11]) greater than 100 µM and a growth at 0.01 µM (HL-60(TB) [12]) of 87%. It also gave a growth at 0.01 µM (NCI-H322M) of 108%, a growth at 0.001 µM (BT-549 [13]) of 101% and a growth at 0.1 µM (BT-549 [14]) of 74%. It also gave a growth at 0.1 µM (HCT-116) of 86%, a growth at 0.001 µM (UACC-257) of 89% and a growth at 10 µM (EKVX) of 74%. The growth at 10 µM (COLO 205 [15]) was 115%.
